Data set [1] can be described thus: Drug metabolism in dog hepatocytes assessed as glucuronidation at 1 uM measured at 120 mins. In kind it is ADME, cell-based, Canis lupus familiaris, Hepatocyte. Particulars: read-out: Drug metabolism; call rule not given here.
Data set [2] can be described thus: Volume of distribution at steady state in rat at 1 mg/kg, iv or 2 mg/kg, po. In kind it is ADME, organism-based. Particulars: in vivo, read-out: Vdss. An outline of the steps: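 Rats dosed once at 1 mg/kg IV and, separately, 2 mg/kg PO, with n = 3. Derived parameters were plasma clearance, Vdss, dose-normalized oral AUC (μM·h·kg/mg), half-life, and oral bioavailability (F%).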

For data set [3], the target named is T1, Inward rectifier potassium channel 2 (Homo sapiens, UniProt P63252).
T1 sequence (P63252 whole entry): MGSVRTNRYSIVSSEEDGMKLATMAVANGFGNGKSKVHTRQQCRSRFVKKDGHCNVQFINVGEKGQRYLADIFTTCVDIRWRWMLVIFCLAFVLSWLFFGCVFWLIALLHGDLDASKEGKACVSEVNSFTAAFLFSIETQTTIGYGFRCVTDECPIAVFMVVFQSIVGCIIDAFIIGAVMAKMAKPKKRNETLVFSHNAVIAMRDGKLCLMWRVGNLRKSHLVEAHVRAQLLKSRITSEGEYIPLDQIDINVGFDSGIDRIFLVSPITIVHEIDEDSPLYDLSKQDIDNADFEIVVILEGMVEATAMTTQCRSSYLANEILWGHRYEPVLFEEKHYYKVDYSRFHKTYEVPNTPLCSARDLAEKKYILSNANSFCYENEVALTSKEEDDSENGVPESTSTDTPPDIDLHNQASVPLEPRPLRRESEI
The experiment in a line: Inhibition of Kir2.1 (unknown origin) upto 30 uM.

Structures are written as SMILES.

With `Cc1c([C@@H](O)CN2CCN(C[C@H](O)c3ccc4c(c3C)COC4=O)CC2)ccc2c1COC2=O` [MK-7145], the metabolised at 2 h, 1 µM in data set [1] was below 1%. In addition, in data set [2], the Vd was 3.8 L/kg. The “inhibition (INH)” value in data set [3] is given as “Not Active”.

The values above are taken from ChEMBL document CHEMBL4425169 (ACS Med Chem Lett, 2016).
